# From PubChem
# Most compounds without a hit are left out; they make up all but 1.7% or so of the library.
# SR-BI DiI-HDL act: SR-BI HDL lipid transfer activation | activation, % at 12.5 µM | actives 0.096% (n = 320,000) | CHO ldlA[mSR-BI] cells, DiI-HDL uptake fluorescence, 3 h; 100 = double the neutral-control signal | AID 504775;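 active = mean replicate activation of at least 60% and every replicate at or above 60%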
#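 Assay system: LDL receptor-deficient CHO ldlA cells overexpressing murine SR-BI / Medium: BSA-supplemented, HEPES-buffered Ham's F12, pH 7.4 / Probe or stimulus: DiI-labelled HDL at 10 µg/mL final / Timing: compound with DiI-HDL co-incubation, 3 h at 37 °C / Technique: bottom-read cell fluorescence after medium removal, ex 550/em 595 nm / Measure: HDL uptake via cellular fluorescence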
# NTR1 agonist: activates human neurotensin receptor 1; activation, % at 20 µM; P30989; actives 0.17% (n = 330,000); NTR1-U2OS beta-arrestin-GFP spot imaging, agonist mode;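 active = activation at or above 40% of the spot to cytoplasm intensity ratio, with at least 20 cells analyzed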
# Target sequence (P30989 whole entry, looked up): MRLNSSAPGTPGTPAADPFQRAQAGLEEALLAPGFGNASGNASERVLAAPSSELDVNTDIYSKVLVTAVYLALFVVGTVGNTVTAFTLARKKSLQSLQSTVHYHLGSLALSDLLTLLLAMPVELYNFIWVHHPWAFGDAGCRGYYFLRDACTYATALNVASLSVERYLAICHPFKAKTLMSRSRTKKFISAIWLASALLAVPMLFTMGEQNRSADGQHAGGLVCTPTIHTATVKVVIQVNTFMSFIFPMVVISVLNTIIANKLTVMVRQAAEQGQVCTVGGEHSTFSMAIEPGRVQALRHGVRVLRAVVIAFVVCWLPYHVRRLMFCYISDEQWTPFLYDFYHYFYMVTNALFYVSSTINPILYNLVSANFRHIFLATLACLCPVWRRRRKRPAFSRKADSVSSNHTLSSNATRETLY
# SR-BI DiI inh: mouse SR-BI HDL lipid transfer inhibition. inhibition, % at 12.5 µM. actives 0.96% (n = 320,000). AID 488896. ldlA[mSR-BI] CHO cells, DiI-HDL uptake fluorescence, 3 h;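 active = mean replicate inhibition of at least 70% and a set share of replicates each scoring 70 or more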
# Vif imaging: blocks HIV Vif function; inhibition, % at 7.49 µM; HEK293T cells, Vif self-association by quenched fluorescence, imaging, 24 h; actives 0.35% (n = 340,000); AID 602346; in the data active = inhibition above about 50%, passing the limit was not always enough
# V-ATPase pH: regulators of yeast V-ATPase proton transport | S. cerevisiae, pHLuorin cytosolic pH fluorescence | response, % at 10 µM | actives 0.37% (n = 350,000) | AID 504577; in the data active = response mostly above about 7.3%, no sharp cut-off; inactive = mostly below about 5.4%; also: actives read high
# CaV13 ICDI inh: Disruptors of the CACNA1D IQ motif to Ca2+-dependent inactivation inhibitor domain association, primary screening, Förster resonance energy transfer in intact living …. HEK cells, CFP/YFP FRET ICDI-IQ, plate reader, 10 min; percent FRET-ratio fall versus neutral wells. actives 0.098% (n = 340,000). inhibition, % at 12.3 µM;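 active = mean replicate inhibition of at least 30% and at least 1% of replicates passing that level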
# Numbers stand for hits; . = inactive; ? = inconclusive; / = not tested or not shown; + = active, no number.
SMILES,SR-BI DiI-HDL act,NTR1 agonist,SR-BI DiI inh,Vif imaging,V-ATPase pH,CaV13 ICDI inh
COc1ccc(NC(=O)c2sc3nc(-c4cccnc4)ccc3c2N)cc1OC,.,.,74,.,.,.
COc1cc(/C=N/NC(=O)c2cccc(NC(=O)c3ccccc3)c2)ccc1O,.,.,.,.,.,.
Cc1nc2ccc(S(=O)(=O)Nc3ccc(-c4nc5cccnc5s4)cc3)cc2s1,.,.,.,.,.,139
COc1ccc(C(CNC(=O)C(CC(C)C)NS(=O)(=O)c2ccc(C)cc2)N2CCOCC2)cc1 (stereo not given),.,.,.,.,.,.
CCCOc1ccc(NC(=O)C2CC(=O)N(C)C(=Nc3cccc(OC)c3)S2)cc1 (stereo not given),.,.,.,.,.,.
O=C(NCCCn1ccnc1)c1cccc(S(=O)(=O)N2CCCCCC2)c1,.,.,.,.,.,.
CC(=O)c1cccc(NC(=O)N2C3CCC2CC(NC(=O)C2CC2)C3)c1 (stereo not given),.,.,.,/,.,.
Cc1c(NC(=O)c2cc(-c3ccc(F)cc3)nc3ccccc23)c(=O)n(-c2ccccc2)n1C,.,.,86,.,.,.
Cc1ccc(OCC(=O)Nc2ccc(N3CCCC3)cc2)cc1C,.,.,?,/,.,.
Cc1cccc(NC(=O)CSCC(=O)Nc2ccccc2C(=O)NC2CC2)c1,.,.,.,.,.,.
COC(=O)[C@]12C[C@H](CC(=O)N3CCOCC3)C(=O)N(Cc3ccccc3)C1=C[C@H](C(C)(C)C)O[C@@H]2C,/,/,/,/,/,.
Cn1c(-c2ccsc2)c(-c2cccs2)c2cc(-c3ccc4cc[nH]c4c3)ccc21,.,.,77,.,.,.
Cc1ccccc1Oc1cccc(C(=O)/C(C#N)=C/N(C)C)c1,.,.,.,.,.,.
O=C(CC1C[C@H](C(=O)N2CCOCC2)[C@@]2(CCC3CCCC3)c3[nH]c4ccccc4c3CCN2C1=O)NCc1cccc(C(F)(F)F)c1 (stereo not given in full),107,/,.,/,.,.
O=C1/C(=C/c2ccc([N+](=O)[O-])cc2)CCc2ccccc21,/,.,/,/,/,/
CCN1CCN(C2=CC3=CC(=C(C#N)C#N)CCC3CC2)CC1 (stereo not given),.,/,.,/,28,/
Cc1ccc(S(=O)(=O)/C(C#N)=C/c2c(N3CC(C)OC(C)C3)nc3ccccn3c2=O)cc1 (stereo not given),.,.,.,67.3,.,.
COc1cccc(Nc2nc(-c3sc(NC(=O)CC(C)C)nc3C)cs2)c1,.,.,86,.,.,.
Cc1cccc(C)c1-n1nnnc1SCc1nc(N)nc(N(C)C)n1,/,/,/,129,/,.
COc1ccc(OCc2cc(C(=O)O)c(C)o2)cc1,/,.,/,/,/,/
CCCc1ccc2oc(C(=O)N3CCN(C4CCS(=O)(=O)C4)CC3)c(C)c2c1 (stereo not given),.,.,.,.,.,.
CNC(=S)Nc1cc2oc3ccccc3c2cc1OC,.,.,94,.,.,/
COc1ccc(-c2c(-c3cc(OC)cc(OC)c3)n(C)c3ccc(-c4ccc5[nH]ccc5c4)cc23)cc1,.,.,76,.,.,.
CCOC(=O)Nc1ccc2c(c1)ncn2C1CCCCC1,.,.,.,82,.,.
C/C(CC(=O)NCc1ccccc1)=N\NC(N)=S,.,.,.,.,.,.
SMILES,SR-BI DiI-HDL act,NTR1 agonist,SR-BI DiI inh,Vif imaging,V-ATPase pH,CaV13 ICDI inh
COc1ccc(C(=O)NC(=S)NNC(=O)c2ccccc2O)cc1,.,.,89,.,.,.
COC(=O)c1c(NC(=S)Nc2ccccc2Cl)sc(C)c1C,.,.,74.9,.,.,/
COc1ccc(-c2cccc3c4c([nH]c23)[C@@H]2C[C@H]3[C@@H](C(=O)N2CC4)[C@H](C)ON3C)cc1,/,/,/,/,/,.
N#CSC(c1ccccc1)c1nc2ccccc2[nH]c1=O (stereo not given),.,.,.,.,.,.
O=C(CSc1nnc(NC(=O)c2ccccc2Cl)s1)Nc1ccc2c(c1)oc1ccccc12,/,51.0,/,/,/,.
CS(=O)(=O)c1ncc(Cl)c(C(=O)Nc2ccc(N3CCOCC3)cc2)n1,.,.,.,.,.,/
Cc1cc2oc3ccc(NCCCn4ccnc4)cc3c(=O)c2cc1C,.,.,.,153.6,.,.
COc1ccc(-c2csc(NC(=S)NC(=O)/C=C/c3ccc(C(C)C)cc3)n2)cc1OC,.,.,75,.,.,/
CCN(C(=O)CSc1nnc(Nc2cccc(C)c2C)s1)C1CCS(=O)(=O)C1 (stereo not given),.,.,.,55.6,.,.
COc1cc2c(cc1NC(=O)C1CCCO1)oc1ccccc12 (stereo not given),.,.,76,.,.,.
Cc1ccc([N+](=O)[O-])cc1N=Nc1c(C)[nH]n(C(N)=S)c1=O,.,.,.,.,.,.
CCN1C(=S)SC(=O)C1=C1C=C(C)N(CCO)C(C)=C1,.,.,.,+,.,.
O=C(NC(=S)NNC(=O)c1ccc(Cl)cc1Cl)c1cccnc1,.,.,.,.,.,.
O=C(NCc1ccccc1)c1ccc(S(=O)(=O)N2CCCCCC2)cc1,/,/,/,77,.,.
O=[N+]([O-])c1ccc(-c2ccc(S(=O)(=O)N3CCOCC3)cc2)cc1,.,.,80,.,.,.
COc1ccc(-[n+]2c(C)cc(/C=C3\Sc4ccccc4N3C)cc2C)cc1,.,.,.,.,.,34
COC(=O)c1cn(-c2ccc(Cl)cc2)c(=O)c2ccccc12,.,.,.,.,.,.
C=C(C)COc1ccc(-c2nc(N)ncc2-c2ccc(OC)cc2)c(O)c1,.,/,.,.,/,.
CCC(C)C(NS(=O)(=O)c1ccc(C)cc1)C(=O)N1CCOCCOCCOCC1 (stereo not given),/,.,/,.,.,.
Cc1ccccc1C(=O)N/N=C/c1ccc([N+](=O)[O-])s1,.,.,.,.,.,/
N#C/C(=C\c1ccc([N+](=O)[O-])o1)C(=O)Nc1ccc(F)cc1,.,.,.,.,114,.
N#Cc1cc(C(=O)c2cc(Cl)ccc2O)cn(-c2ccccc2)c1=O,75.6,.,.,.,.,.
N#CC(C(=O)Nc1cccc(Cl)c1)=C1Nc2ccccc2N1,.,.,73,.,.,/
COc1cccc(CN2CCc3ccc(NC(=O)CCc4ccc(C)cc4)cc3C2)c1O,.,.,.,.,.,.
COCCN1CC(=O)N2C(c3cccc(C)c3)c3[nH]c4ccccc4c3C[C@H]2C1=O (stereo not given in full),.,.,.,.,.,.
COC(=O)CCC(=O)Nc1nccs1,.,.,.,.,.,.
COc1cc(C(=O)Nc2ccc(C)cn2)ccc1OCC(=O)N1CCOCC1,.,.,.,.,.,.
S=c1[nH]nc(CN2CCCCC2)n1-c1ccc(Cl)cc1,.,.,.,.,.,.
CCOC(=O)C1CCN(C(=O)COC(=O)c2cccc(NS(=O)(=O)c3ccccc3)c2)CC1,.,/,.,.,.,.
